Consider 4 compounds from ChEMBL document CHEMBL3763115, “Silibinin derivatives as anti-prostate cancer agents: Synthesis and cell-based evaluations” (Eur J Med Chem, 2016).

For test [1], the system named is LNCaP. In words: Antiproliferative activity against human LNCAP cells assessed as reduction in cell viability after 3 days by WST-1 cell proliferation assay. Type of test: functional, cell-based. Conditions: 72 h. Put shortly: (§1)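 Cells from ATCC; PC-3 and LNCaP grown in RPMI-1640, DU145 in EMEM, each with 10% FBS and 1% penicillin/streptomycin, 37 °C, 5% CO2. 3,200 cells per well, treated at 5 concentrations for 3 days with 0.25% DMSO as vehicle control. WST-1 reagent added, 3 h at 37 °C, absorbance read at 430 nm. IC50 from linear fit of at least five doses, mean of at least triplicates.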

Test [2] in a line: Antiproliferative activity against human DU145 cells assessed as reduction in cell viability after 3 days by WST-1 cell proliferation assay. Type of test: functional, cell-based. Conditions: DU-145, 72 h. In a few lines:
as §1
(Formazan colour is commonly taken as a measure of viable cells.)

Test [3] in a line: Antiproliferative activity against human PC3 cells assessed as reduction in cell viability after 3 days by WST-1 cell proliferation assay. The format is functional, cell-based. The settings on record: PC-3, 72 h. In a few lines: as §1
In test [4] the test system is LNCaP. The experiment in a line: Potency index, ratio of silibinin IC50 to compound IC50 for antiproliferative activity against human LNCAP cells. The format is functional. In a few lines:
(§2)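 Ratio of silibinin IC50 to derivative IC50. Both come from the 3-day WST-1 assay run in parallel (5 doses, absorbance at 430 nm, IC50 from linear fit, at least triplicates).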

Test [5] is described as follows: Potency index, ratio of silibinin IC50 to compound IC50 for antiproliferative activity against human DU145 cells. The format is functional, DU-145. Put shortly: as §2
Test [6] can be described thus: Potency index, ratio of silibinin IC50 to compound IC50 for antiproliferative activity against human PC3 cells. The format is functional, PC-3. In a few lines:
as §2

The nature of test [7]: Cell cycle arrest in human PC3 cells assessed as accumulation at G0/G1 phase at 20 uM after 24 hrs by propidium iodide staining based flow cytometry (reference value: 49%). The format is functional. Conditions: PC-3. In a few lines: (§3)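 PC-3 cells (RPMI-1640, 10% FBS), 200,000 per well, allowed 3 h to attach, then exposed to compound with DMSO as vehicle control. Attached and floating cells collected at 24 and 30 h, fixed in cold 80% ethanol for 30 min at 4 °C, treated with RNase for 30 min at 37 °C, and stained with propidium iodide. DNA content read by flow cytometry within 0.5–1 h.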
In general terms: A flow cytometer gives signals particle by particle.

The nature of test [8]: Cell cycle arrest in human PC3 cells assessed as accumulation at S phase at 20 uM after 24 hrs by propidium iodide staining based flow cytometry (reference value: 8%). Type of test: functional. The settings on record: PC-3. In a few lines:
as §3

Test [9] in a line: Cell cycle arrest in human PC3 cells assessed as accumulation at M phase at 20 uM after 24 hrs by propidium iodide staining based flow cytometry (reference value: 8%). The format is functional. Conditions: PC-3. In a few lines:
as §3

Test [10] is described as follows: Cell cycle arrest in human PC3 cells assessed as accumulation at G2 phase at 20 uM after 24 hrs by propidium iodide staining based flow cytometry (reference value: 34%). Type of test: functional. The settings on record: PC-3. Put shortly:
as §3

The nature of test [11]: Cell cycle arrest in human PC3 cells assessed as accumulation at G0/G1 phase at 20 uM after 30 hrs by propidium iodide staining based flow cytometry (reference value: 55%). The format is functional. Conditions: PC-3. Put shortly:
as §3

Test [12] can be described thus: Cell cycle arrest in human PC3 cells assessed as accumulation at S phase at 20 uM after 30 hrs by propidium iodide staining based flow cytometry (reference value: 5%). Conditions: PC-3. Type of test: functional. Put shortly: as §3
The nature of test [13]: Cell cycle arrest in human PC3 cells assessed as accumulation at M phase at 20 uM after 30 hrs by propidium iodide staining based flow cytometry (reference value: 5%). Type of test: functional. The settings on record: PC-3. In a few lines: as §3
A short description of test [14]: Cell cycle arrest in human PC3 cells assessed as accumulation at G2 phase at 20 uM after 30 hrs by propidium iodide staining based flow cytometry (reference value: 30%). Type of test: functional. The settings on record: PC-3. In a few lines:
as §3

In test [15] the test system is PC-3. The experiment in a line: Induction of apoptosis in human PC3 cells assessed as viable cells at 10 uM after 16 hrs by F2N12S/Sytox A advanced staining based flow cytometry (reference value: 86%). The format is functional. The settings on record: PC-3, 16 h, read-out: Activity.
The subject of test [16] is PC-3. The experiment in a line: Induction of apoptosis in human PC3 cells assessed as viable cells at 20 uM after 16 hrs by F2N12S/Sytox A advanced staining based flow cytometry (reference value: 86%). The format is functional. The settings on record: PC-3, 16 h, read-out: Activity.
Test [17] relates to PC-3. In words: Induction of apoptosis in human PC3 cells assessed as viable cells at 30 uM after 16 hrs by F2N12S/Sytox A advanced staining based flow cytometry (reference value: 86%). Type of test: functional. Conditions: PC-3, 16 h, read-out: Activity.
Test [18] concerns PC-3. In words: Induction of apoptosis in human PC3 cells assessed as viable cells at 40 uM after 16 hrs by F2N12S/Sytox A advanced staining based flow cytometry (reference value: 86%). Type of test: functional. The settings on record: PC-3, 16 h, read-out: Activity.
In test [19] the test system is PC-3. In words: Induction of apoptosis in human PC3 cells assessed as viable cells at 50 uM after 16 hrs by F2N12S/Sytox A advanced staining based flow cytometry (reference value: 86%). The settings on record: PC-3, 16 h, read-out: Activity. The format is functional.
The test system of test [20] is PC-3. The experiment in a line: Induction of apoptosis in human PC3 cells assessed as apoptotic cells at 10 uM after 16 hrs by F2N12S/Sytox A advanced staining based flow cytometry (reference value: 3%). The format is functional.
In test [21] the test system is PC-3. The experiment in a line: Induction of apoptosis in human PC3 cells assessed as apoptotic cells at 20 uM after 16 hrs by F2N12S/Sytox A advanced staining based flow cytometry (reference value: 3%). The format is functional.
The subject of test [22] is PC-3. The experiment in a line: Induction of apoptosis in human PC3 cells assessed as apoptotic cells at 30 uM after 16 hrs by F2N12S/Sytox A advanced staining based flow cytometry (reference value: 3%). The format is functional.
Test [23] concerns PC-3. The experiment in a line: Induction of apoptosis in human PC3 cells assessed as apoptotic cells at 40 uM after 16 hrs by F2N12S/Sytox A advanced staining based flow cytometry (reference value: 3%). Type of test: functional.
Test [24] deals with PC-3. In words: Induction of apoptosis in human PC3 cells assessed as apoptotic cells at 50 uM after 16 hrs by F2N12S/Sytox A advanced staining based flow cytometry (reference value: 3%). The format is functional.
Test [25] relates to PC-3. In words: Induction of apoptosis in human PC3 cells assessed as necrotic cells at 10 uM after 16 hrs by F2N12S/Sytox A advanced staining based flow cytometry (reference value: 11%). Type of test: functional.
The test system of test [26] is PC-3. The experiment in a line: Induction of apoptosis in human PC3 cells assessed as necrotic cells at 20 uM after 16 hrs by F2N12S/Sytox A advanced staining based flow cytometry (reference value: 11%). Type of test: functional.
Test [27] deals with PC-3. The experiment in a line: Induction of apoptosis in human PC3 cells assessed as necrotic cells at 30 uM after 16 hrs by F2N12S/Sytox A advanced staining based flow cytometry (reference value: 11%). The format is functional.
For test [28], the system named is PC-3. In words: Induction of apoptosis in human PC3 cells assessed as necrotic cells at 40 uM after 16 hrs by F2N12S/Sytox A advanced staining based flow cytometry (reference value: 11%). Type of test: functional.
For test [29], the system named is PC-3. In words: Induction of apoptosis in human PC3 cells assessed as necrotic cells at 50 uM after 16 hrs by F2N12S/Sytox A advanced staining based flow cytometry (reference value: 11%). The format is functional.
The subject of test [30] is PC-3. In words: Induction of apoptosis in human PC3 cells after 16 hrs by F2N12S/Sytox A advanced staining based flow cytometry. Type of test: functional, cell-based.

What is called IC50 is the concentration at which inhibition is half-maximal. In the case of `CCOc1cc(O)c2c(=O)c(O)c(-c3ccc4c(c3)OC(c3ccc(O)c(OC)c3)C(CO)O4)oc2c1` (stereo not drawn), the IC50 with LNCaP [1] stood at 2.58 µM; in [2], 7.59 µM; in [3], 3.25 µM. The “Ratio IC50” value with LNCaP [4] turned out to be 17; in test [5], 12; in test [6] it was 22. The Activity in test [7] stood at 62%; in test [8], 7%; in [9], 7%; in [10], 23%; in test [11], 61%; in test [12], 6%. The Activity in [13] was determined as 6%; in test [14], 25%; in the test with PC-3 [20], 9%; with PC-3 [21], 38%; in the test on PC-3 [22], 68%; with PC-3 [23] it was 71%. For the same compound, the Activity in the test on PC-3 [24] is given as 66%; with PC-3 [25], 7%; with PC-3 [26] it was 13%; in the test on PC-3 [27], 25%; in the test on PC-3 [28] it was 25%; with PC-3 [29], 27%. Further, in the test on PC-3 [30], the Activity result is “Dose-dependent effect”. Also, in the test on PC-3 [15], the viability at 10 µM amounted to 84%. Besides, the viability at 20 µM in the test on PC-3 [16] is 49%. For the same compound, in the test on PC-3 [17], the viability at 30 µM worked out at 11%. Further, the viability at 40 µM in the test on PC-3 [18] stood at 4%. Further, the viability at 50 µM in the test on PC-3 [19] was found to be 7%.

Regarding `CCCCOc1cc(O)c2c(=O)c(O)c(-c3ccc4c(c3)OC(c3ccc(O)c(OC)c3)C(CO)O4)oc2c1` (stereo not drawn), the IC50 in the test on LNCaP [1] worked out at 3.19 µM; in test [2] it was 5.81 µM; in [3], 4.55 µM. Also, the “Ratio IC50” value is on record as 13 with LNCaP [4], 16 in test [5] and 16 in test [6].

In the case of `CCCOc1cc(O)c2c(=O)c(O)c(-c3ccc4c(c3)OC(c3ccc(O)c(OC)c3)C(CO)O4)oc2c1` (stereo not drawn), the 50% inhibitory concentration (IC50) with LNCaP [1] is 4.41 µM; in [2], 5.36 µM; in test [3], 4.69 µM. Also, the figures for the “Ratio IC50” value (in the test on LNCaP [4]; in test [5]; in test [6]) were 10, 17 and 15, respectively.

Regarding `COc1cc(O)c2c(=O)c(OC)c(-c3ccc4c(c3)OC(c3ccc(O)c(OC)c3)C(CO)O4)oc2c1` (stereo not drawn), the IC50 in the test on LNCaP [1] worked out at 6.88 µM; in test [2] it was 22.2 µM; in test [3] it was 15.3 µM. The “Ratio IC50” value turned out to be 6 in the test with LNCaP [4], 4 in test [5] and 5 in test [6].
